# Glyco luc inh: blocks N-linked glycosylation in D54 reporter cells. D54 ERlucT glycosylation luciferase reporter, 24 h; percent of 100 nM tunicamycin response. reporter increase, % at 12.5 µM. hit rate 0.23% among 360,000. AID 588692;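 active means mean luciferase reporter signal, scaled so untreated is 0 and the glycosylation-blocking control 100, at or above a set limit in every replicate; inconclusive means mean reaches the limit but not every replicate does; inactive means mean below the limit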;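 further: luciferase carries N-glycosylation sites so blocking glycosylation raises the light; 0% = median of neutral control wells and 100% = median of 100 nM tunicamycin wells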
# CAL PDZ FP-1: inhibitors of human CAL PDZ peptide binding; Q9HD26; purified CAL PDZ, TMR-peptide fluorescence polarization, 1 h; inhibition, % at 20 µM; hit rate 0.02% among 330,000; AID 504414;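 active means highest replicate inhibition of at least 40%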;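 further: plate controls were DMSO neutral control wells for no effect and unlabeled competitor peptide control wells for full effect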
#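 Test system: purified CerCALP PDZ construct; Compound dosing: one concentration, 20 µM compound; Also added: TMR-labelled reporter peptide T*-PRC34 bound in PDZ groove; Read-out: inhibition from polarization loss; Controls: unlabelled peptide and DMSO controls; Signal: FP readout, S and P plane fluorescence; Incubation: 1 h at RT.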
# PvdQ inh: blocks Pseudomonas aeruginosa PvdQ acylase activity; purified PvdQ acylase, fluorescence plate reader; inhibition, % at 10 µM; AID 488965; hit rate 0.063% among 340,000; in the data active means inhibition above about 30%, passing the limit was not always enough; inconclusive means no clear call, values can overlap the other calls;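 further: 0% = vehicle neutral wells and 100% = reference inhibitor wells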
# CDK5 p35 inh: CDK5/p35 (human) kinase inhibition; Recombinant CDK5/p35, ADP-Glo luminescence, 60 min; inhibition, % at 10 µM; hit rate 0.01% among 330,000;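 active means highest replicate inhibition of at least 50% and at least 75% of replicates reaching 50%; inconclusive means only one of the two criteria met; inactive means both criteria failed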;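 further: plate controls were DMSO neutral control for no effect and GW8510 at 10 µM for full effect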
# Target sequence (Q00535 whole entry, looked up): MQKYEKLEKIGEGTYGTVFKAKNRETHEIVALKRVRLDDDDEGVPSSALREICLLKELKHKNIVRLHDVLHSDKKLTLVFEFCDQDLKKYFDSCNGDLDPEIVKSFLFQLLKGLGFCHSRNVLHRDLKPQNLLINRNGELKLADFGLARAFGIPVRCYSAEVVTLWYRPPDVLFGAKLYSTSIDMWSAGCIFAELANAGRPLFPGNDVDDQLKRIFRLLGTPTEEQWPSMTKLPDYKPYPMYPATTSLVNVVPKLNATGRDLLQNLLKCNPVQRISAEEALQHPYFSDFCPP
# Target sequence (Q15078 whole entry, looked up): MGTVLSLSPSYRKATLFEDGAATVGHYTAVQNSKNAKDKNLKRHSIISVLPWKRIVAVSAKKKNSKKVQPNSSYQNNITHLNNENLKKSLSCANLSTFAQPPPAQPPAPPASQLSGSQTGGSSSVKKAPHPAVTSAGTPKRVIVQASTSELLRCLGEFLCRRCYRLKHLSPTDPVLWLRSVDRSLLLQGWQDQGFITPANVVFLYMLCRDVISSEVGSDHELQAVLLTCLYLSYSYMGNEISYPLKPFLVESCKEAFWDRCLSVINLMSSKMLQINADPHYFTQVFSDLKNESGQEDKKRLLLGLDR
# CAL PDZ FP-2: blocks peptide binding to the human CAL PDZ domain | hit rate 0.92% among 300,000 | Q9HD26 | purified CAL PDZ, TMR-peptide fluorescence polarization, 1 h | inhibition, % at 24.9 µM;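 active means mean inhibition of at least 30% with at least half of replicates also reaching 30%; inconclusive means no clear call, values can overlap the other calls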;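 further: 0% = DMSO neutral control and 100% = excess unlabeled competitor peptide PRC23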
# Vif inh: HIV Vif inhibition | HEK293T cells, Vif self-association by quenched fluorescence, imaging, 24 h | inhibition, % at 7.49 µM | hit rate 0.35% among 340,000 | AID 602346; in the data active means inhibition above about 50%, passing the limit was not always enough; inconclusive means no clear call, values can overlap the other calls; inactive means below about 31%
# * marks the source's active call; other numbers are inactive results; ? = inconclusive; . = not tested or not shown. This is a sample that favours compounds with a hit; in the whole collection about 1.4% have one here.
SMILES,Glyco luc inh,CAL PDZ FP-1,PvdQ inh,CDK5 p35 inh,CAL PDZ FP-2,Vif inh
CC(=O)N1c2ccc(S(=O)(=O)NCC3CCC(C(=O)NCc4ccc(C)cc4)CC3)cc2CC1C (stereo unspecified),1,-1,-4,-1,.,3
Cc1nn2c(-c3ccc(F)cc3)ccnc2c1Br,-2,-2,4,2,0,-6
C[C@H](CO)N1C[C@H](C)[C@@H](CN(C)S(=O)(=O)c2cccs2)Oc2c(NC(=O)CCC(F)(F)F)cccc2C1=O,-1,-1,15,0,-2,10
CCCc1cc(=O)oc2c(CN3CCN(C)CC3)c(O)c(Cl)cc12,2,-1,-27,-3,31*,19
CC(=O)Nc1ccc(S(=O)(=O)NCc2nc(-c3ccc(C)cc3)no2)cc1,5,-1,-17,1,21,-9
COc1ccc(N=C(c2ccccc2)c2c(C)[nH]n(-c3ccccc3)c2=O)c(OC)c1,-4,-1,-6,0,36*,-9
Cc1ccc2nc(SCC(=O)NC3CCCc4ccccc43)[nH]c2c1 (stereo unspecified),6,-1,-12,-2,84*,2
CCOc1ccccc1/C=N/NC(=O)C[n+]1ccccc1,0,0,-6,1,.,2
COc1ccc(CC(=O)N(Cc2ccccc2)c2ccc(C)cc2)cc1OC,31*,-1,-10,1,-7,-5
Cc1nc(/C(N)=N/OC(=O)c2cccc(Cl)c2)c(C(F)(F)F)o1,2,-2,-1,1,.,2
COc1ccc(Cn2c(=O)n(Cc3ccco3)c(=N)c3c4c(sc32)COC(C)(C)C4)cc1,1,-2,-8,1,59*,22
CCOC(=O)C1CCN(S(=O)(=O)c2cccc(-c3cn4cc(C)ccc4n3)c2)CC1,-1,1,-8,0,-2,64*
CCOc1ccc(S(=O)(=O)NCCC(=O)NCCOc2ccccc2OC)cc1,3,0,-25,2,2,-14
O=C(COc1ccccc1C(=O)Nc1ccccc1)NCCc1ccccc1,6,0,1,0,.,2
CC(=O)Nc1cccc(-c2ccnc3c2CC(C)(C(=O)NCCC(F)(F)F)O3)c1 (stereo unspecified),25*,.,.,.,.,-7
Cc1ccc2c(c1)NCCO2,0,-2,-5,2,.,-7
C[C@@H]1CN([C@H](C)CO)C(=O)c2cc(NC(=O)Nc3ccc(C(F)(F)F)cc3)ccc2O[C@H]1CN(C)Cc1ccc(Cl)c(Cl)c1,-13,0,-11,-3,37*,3
O=C(N/N=C/c1ccc([N+](=O)[O-])s1)c1ccccc1Br,4,-1,-7,-2,-1,89*
COc1ccc(-c2nnc(SCC(=O)N3CCCCC3)o2)cc1OC,0,0,-8,0,8,3
Cc1ccnc(NC(=O)c2ccc(COc3c(F)c(F)cc(F)c3F)o2)c1,3,-1,1,0,.,-1
CN(C)CCNc1ncnc2c1ncn2[C@H]1CN(Cc2ccc(-c3ccccc3)cc2)C[C@@H](CO)O1,-4,.,.,.,.,8
Cn1c(SCC(=O)NNC(=O)c2ccc(Br)cc2)nnc1-c1cccnc1,-1,0,-7,-1,63*,13
COc1ccc(OC)c(NC(=O)C2(C)CCN2CCOc2ccccc2)c1 (stereo unspecified),-2,.,.,.,.,.
CC(=O)Nc1ccccc1NC(=O)C/C(C)=N/NC(=O)c1ccc([N+](=O)[O-])c(Cl)c1,4,-1,-7,1,30*,0
Fc1c(F)c(-n2nnc3ccccc32)c(F)c(F)c1Cl,-2,-2,3,1,6,60*
SMILES,Glyco luc inh,CAL PDZ FP-1,PvdQ inh,CDK5 p35 inh,CAL PDZ FP-2,Vif inh
CC(=O)C(Cc1ccccc1)NC(=O)COc1ccc2c(c1)OCO2 (stereo unspecified),2,-1,-20,0,-6,-3
OC(c1ccc(F)c(F)c1)c1ncc(-c2cccc(F)c2)[nH]1 (stereo unspecified),0,.,.,.,.,.
CCOC(=O)/C=C/COc1ccccc1[N+](=O)[O-],3,-2,8,1,6,9
Cc1ccc2oc(C(=O)NCc3ncc(C)[nH]3)c(C)c2c1,29*,-2,-6,-2,-5,9
CCC(=NCCc1ccccc1)C1=C(O)CCC1=O,-2,-1,-13,1,64*,-3
c1nc(SSc2ncnc3nc[nH]c23)c2[nH]cnc2n1,106*,0,-6,9,-1,15
COC(=O)c1c(NC(=O)CSc2nnc(CNc3ccc(Cl)cc3)o2)sc(C)c1C,0,0,5,-2,-1,72*
OCCC1CCCCN1CC(O)COCc1ccc(Cl)cc1 (stereo unspecified),0,1,0,0,.,6
CN(C)c1ccc(/C=C2\Oc3ccc(C#Cc4cccc(N)c4)cc3C2=O)cc1,-4,0,-10,0,-4,63*
O=C(CSC(=S)N1CCCC1)Nc1ncc(Cl)cc1Cl,-2,0,5,0,-2,-3
COc1cccc(OC)c1C(=O)Nn1c(C2CCC2)nc2ccccc2c1=O,1,-2,-16,-2,0,32
CC1CCC2(CC1)NC(=O)N(CC(=O)NC1CCCCC1C)C2=O (stereo unspecified),2,1,-6,1,33*,10
CCOc1ccc(NC(=O)CN(C)C(=O)CCCOc2ccc(Cl)c(C)c2)cc1OCC,1,-2,4,0,4,-9
COc1ccccc1CN(C)C(=O)c1cc(-c2cc(OC)c(OC)c(OC)c2)nc2ccccc12,-9,-2,0,-1,58*,5
CCn1cc(CNC(=O)c2ccc(OC3CCN(Cc4ccccn4)CC3)cc2)cn1,-2,0,-3,0,-4,1
O=C(CCNC(=O)c1ccco1)NC(Cc1c[nH]c2ccccc12)C(=O)O (stereo unspecified),1,-2,5,0,0,12
COc1ccc(-n2nnnc2/C=C/Nc2cc(C(F)(F)F)ccc2OC)cc1,0,0,-15,1,105*,11
CCCN(CC(=O)Nc1ccccc1C)C(=O)CCCc1c[nH]c2ccccc12,-2,0,-15,1,132*,0
Cc1nn(C(C)C(=O)NCc2ccccc2Cl)c(=O)c2c1sc1ccccc12 (stereo unspecified),2,0,-14,0,70*,-8
CC1Cc2ccccc2N1S(=O)(=O)c1cccc(C(=O)NC2CC2)c1 (stereo unspecified),-2,-1,-18,0,-3,0
Cc1ccc([C@@H]2CC=C(C(=O)O)[C@H](c3ccccc3)N2S(=O)(=O)c2ccc(C)cc2)cc1,-1,-1,-8,0,50*,.
NS(=O)(=O)c1ccc(NC(=O)CCC(=O)N2CCOCC2)cc1,1,-4,-13,0,-7,58*
O=C(/C=C/c1ccco1)c1ccccc1O,4,0,-15,-1,1,6
Cc1ccc(OCC(=O)N2CCOCC2)c([N+](=O)[O-])n1,1,-2,-7,1,-2,-2
CCOC(=O)c1cccc(NC(=O)CCS(=O)(=O)c2cccs2)c1,2,.,-6,0,-3,-4

# From PubChem
